ChEMBL document CHEMBL1153083, “Antiprotozoal, anticancer and antimicrobial activities of dihydroartemisinin acetal dimers and monomers” (Bioorg Med Chem, 2009)

Columns and labels:
[1] = Selectivity index, ratio of TC50 for african green monkey (Cercopithecus aethiops) Vero cells to IC50 for Plasmodium falciparum D6; assay type: toxicity, cell-based
Escherichia coli = experiment: Antibacterial activity against Escherichia coli ATCC 35218 by modified CLSI/NCCLS method; assay type: functional, organism-based; conditions: Escherichia coli, ATCC 35218; read-out: IC50
SK-OV-3 = experiment: Cytotoxicity against human SKOV3 cells after 48 hrs by neutral red assay; assay type: functional, cell-based; conditions: sk-ov-3
How it was run: (§1)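 Cells seeded at 25,000 per well and incubated 24 h, then exposed to samples for 48 h. Viable cells were counted by neutral red, with DMSO as vehicle control. IC50 or TC50 values were derived from logarithmic plots of growth inhibition versus concentration.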

[2] = Cytotoxicity against human NCI60 cells after 48 hrs by neutral red assay; assay type: functional; conditions: NCI60, 48 h
SK-MEL = experiment: Cytotoxicity against human SK-MEL cells after 48 hrs by neutral red assay; assay type: functional, cell-based; conditions: sk-mel; how it was run: as §1
Plasmodium falciparum [3] = experiment: Antiplasmodial activity against Plasmodium falciparum W2 infected in RBCs by parasitic LDH release assay; assay type: functional, organism-based
How it was run: (§2)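 Infected erythrocytes at 2% parasitemia and 2% hematocrit, in RPMI 1640 with 10% human serum and amikacin 60 μg/mL, were exposed to serial dilutions under N2/O2/CO2 (90:5:5) at 37°C for 72 h. LDH was read with Malstat reagent (30 min), then NBT/PES in the dark (60 min), stopped with 5% acetic acid, at 650 nm. IC50 came from percent growth dose-response curves.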

Vero = experiment: Toxicity against african green monkey Vero cells after 48 hrs by neutral red assay; assay type: cell-based; conditions: chlorocebus sabaeus, vero, 48 h; how it was run: as §1
Aspergillus fumigatus = experiment: Antifungal activity against Aspergillus fumigatus ATCC 90906 by modified CLSI/NCCLS method; assay type: functional, organism-based
[4] = Toxicity against pig LLC-PK11 cells after 48 hrs by neutral red assay; assay type: cell-based, Sus scrofa; conditions: llc-pk11, 48 h; how it was run: as §1
KB = experiment: Cytotoxicity against human KB cells after 48 hrs by neutral red assay; assay type: functional, cell-based; conditions: kb; how it was run: as §1
Candida albicans = experiment: Antifungal activity against Candida albicans ATCC 90028 by modified CLSI/NCCLS method; assay type: functional, organism-based
[5] = Toxicity against african green monkey Vero cells; assay type: cell-based; conditions: chlorocebus sabaeus; how it was run: as §1
Cryptococcus neoformans = experiment: Antifungal activity against Cryptococcus neoformans ATCC 90113 by modified CLSI/NCCLS method; assay type: functional, organism-based
Leishmania donovani = experiment: Antileishmanial activity against Leishmania donovani promastigotes after 48 hrs by alamar blue assay; assay type: functional, organism-based; conditions: Leishmania donovani, 48 h
BT-549 = experiment: Cytotoxicity against human BT549 cells after 48 hrs by neutral red assay; assay type: functional, cell-based; conditions: bt-549; how it was run: as §1
Pseudomonas aeruginosa = experiment: Antibacterial activity against Pseudomonas aeruginosa ATCC 27853 by modified CLSI/NCCLS method; assay type: functional, organism-based
[6] = tested on: Mycobacterium intracellulare; experiment: Antibacterial activity against Mycobacterium intracellular ATCC 23068 by Franzblau method; assay type: functional, organism-based
Plasmodium falciparum [7] = experiment: Antiplasmodial activity against Plasmodium falciparum D6 infected in RBCs by parasitic LDH release assay; assay type: functional, organism-based; how it was run: as §2
[8] = Selectivity index, ratio of TC50 for african green monkey (Cercopithecus aethiops) Vero cells to IC50 for Plasmodium falciparum W2; assay type: toxicity, cell-based
Staphylococcus aureus = experiment: Antibacterial activity against methicillin-resistant Staphylococcus aureus ATCC 43300 by modified CLSI/NCCLS method; assay type: functional, organism-based

With `C[C@H]1[C@@H](OCc2cc(O)cc(O[C@H]3O[C@@H]4O[C@@]5(C)CC[C@H]6[C@H](C)CC[C@@H]([C@H]3C)[C@@]46OO5)c2)O[C@@H]2O[C@@]3(C)CC[C@H]4[C@H](C)CC[C@@H]1[C@@]24OO3` the selectivity ratio [1] was greater than 2380, the IC50 (Escherichia coli) was 22300 nM and the IC50 (SK-OV-3) was “Not Active”. For the same compound, the GI50 [2] was 24.5 nM, the TGI [2] was 2820 nM and the CC50 ([2]; read-out: LC50 (the source's name)) was 15100 nM. For the same compound, the IC50 (SK-MEL) was “Not Active”, the IC50 (Plasmodium falciparum [3]) was 4.2 nM and the TC50 (Vero) was “Not Active”. The IC50 (Aspergillus fumigatus) was “Not Active”, the TC50 [4] was “Not Active” and the IC50 (KB) was “Not Active”. The IC50 (Candida albicans) was “Not Active”, the CC50 [5] was greater than 7070 nM and the IC50 (Cryptococcus neoformans) was 1490 nM. The IC90 (Leishmania donovani) was 32700 nM, the IC50 (Leishmania donovani; read-out: IC50) was 5900 nM and the IC50 (BT-549) was “Not Active”. For the same compound, the IC50 (Pseudomonas aeruginosa) was “Not Active”, the IC50 [6] was “Not Active” and the IC50 (Plasmodium falciparum [7]) was 3 nM. The selectivity ratio [8] was greater than 1700 and the IC50 (Staphylococcus aureus) was “Not Active”.
